In ChEMBL document CHEMBL4765233, “From Lead to Drug Candidate: Optimization of 3-(Phenylethynyl)-1H-pyrazolo[3,4-d]pyrimidin-4-amine Derivatives as Agents for the Treatment of Triple Negative Breast Cancer” (J Med Chem, 2016):
Activity calls are given as the source filed them. No cut-off for these calls is given here.

Key:
PLC-PRF-5 = assay: Antiproliferative activity against human PLC-PRF-5 cells assessed as reduction in cell viability incubated for 72 hrs by MTT assay; assay type: functional, cell-based; conditions: PLC-PRF-5, 72 h
In short: (§1)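 MTT viability assay. ATCC cell lines were grown in designated medium with 10% FBS at 37 °C, 5% CO2. Cells seeded at 1500−30000 per well and incubated 24 h, then exposed to compound (0−10 μg/mL) for 72 h. MTT added for 2−4 h. Formazan dissolved in DMSO (adherent) or acidified SDS overnight (suspension), absorbance read at 570 nm. Triplicates; IC50 calculated.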

[1] = Acute toxicity in Sprague-Dawley rat assessed as histopathological changes in spleen at 100 mg/kg, po administered as single dose measured after 24 hrs by H and E staining based light microscope analysis; assay type: organism-based; conditions: in vivo
In short: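 Sprague-Dawley rats received a single oral dose of 100 mg/kg in sterile water with 25% (v/v) PEG400 plus 5% DMSO. Organs were examined by histology and immunohistochemistry for pathological changes. Behaviour and side effects were checked daily.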

DU-145 = assay: Antiproliferative activity against human DU-145 cells assessed as reduction in cell viability incubated for 72 hrs by MTT assay; assay type: functional, cell-based; conditions: DU-145, 72 h; in short: as §1
MDA-MB-231 [2] = assay: Antitumor activity against human MDA-MB-231 cells xenografted in SCID mouse assessed as tumor growth inhibition at 40 mg/kg, po qd for 21 days and measured every 3 days; assay type: functional; conditions: MDA-MB-231, po, 504 h, time 21 day
In short: (§2)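 SCID mice (5−6 weeks) injected subcutaneously with 100 μL of cells at 5 × 10^7/mL. At 150−200 mm3 mice randomized, 6 per group. Oral compounds given in water with 25% PEG400 plus 5% DMSO; paclitaxel given 10 mg/kg/week iv. Tumor volume a×b²/2 and body weight measured every 3 days. Inhibition rate (c−d)/c×100% against vehicle control.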

BT-474 = assay: Antiproliferative activity against human BT-474 cells assessed as reduction in cell viability incubated for 72 hrs by MTT assay; assay type: functional, cell-based; conditions: BT-474, 72 h; in short: as §1
[3] = target: Fibroblast growth factor receptor 3 (Homo sapiens, UniProt P22607); assay: Inhibition of human recombinant FGFR3 (447 to 761 residues) using poly(Glu,Tyr)4:1 as substrate incubated for 40 mins in presence of [gamma33P-ATP] by radiometric scintillation counting analysis
Chain of Fibroblast growth factor receptor 3 (P22607 whole entry, the tested form may be a part): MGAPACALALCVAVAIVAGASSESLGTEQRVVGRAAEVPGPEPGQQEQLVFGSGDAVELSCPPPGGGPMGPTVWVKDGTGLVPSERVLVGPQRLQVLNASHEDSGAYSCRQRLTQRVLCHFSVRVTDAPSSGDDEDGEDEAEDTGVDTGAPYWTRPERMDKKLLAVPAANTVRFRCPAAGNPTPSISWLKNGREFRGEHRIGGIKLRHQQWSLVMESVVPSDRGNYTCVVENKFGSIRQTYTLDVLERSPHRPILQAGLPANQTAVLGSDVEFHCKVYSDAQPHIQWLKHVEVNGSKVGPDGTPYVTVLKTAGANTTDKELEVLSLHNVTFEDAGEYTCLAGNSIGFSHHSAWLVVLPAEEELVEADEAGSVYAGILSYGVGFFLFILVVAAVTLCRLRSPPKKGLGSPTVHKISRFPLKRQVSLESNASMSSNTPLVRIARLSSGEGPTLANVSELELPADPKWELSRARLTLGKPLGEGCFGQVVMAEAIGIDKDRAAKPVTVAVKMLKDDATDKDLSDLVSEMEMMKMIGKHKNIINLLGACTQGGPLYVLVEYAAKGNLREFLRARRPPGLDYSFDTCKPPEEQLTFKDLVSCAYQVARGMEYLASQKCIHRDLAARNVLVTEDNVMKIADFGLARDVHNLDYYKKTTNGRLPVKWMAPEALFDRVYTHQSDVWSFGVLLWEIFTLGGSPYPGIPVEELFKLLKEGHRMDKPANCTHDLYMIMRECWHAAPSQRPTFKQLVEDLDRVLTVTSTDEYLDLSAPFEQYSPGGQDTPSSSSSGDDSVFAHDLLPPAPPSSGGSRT
In short: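 Radiometric kinase assay run as an external profiling service, with ATP at the Km of each kinase. IC50 values are means of two independent experiments.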

L929 = assay: Cytotoxicity against mouse L929 cells assessed as reduction in cell viability incubated for 72 hrs by MTT assay; assay type: cell-based; conditions: L929, 72 h; in short: as §1
[4] = Acute toxicity in male Sprague-Dawley rat assessed as increase in body weight rate at 200 mg/kg, po administered as single dose observed until day 9 and monitored every 3 days; assay type: organism-based; conditions: in vivo, 216 h, time 9 day
In short: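 Sprague-Dawley rats (n = 3) received a single oral dose of 200 mg/kg in sterile water with 25% (v/v) PEG400 plus 5% DMSO. Behaviour and side effects were monitored daily, and average body weight was measured every 3 days.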

HepG2 = assay: Antiproliferative activity against human HepG2 cells assessed as reduction in cell viability incubated for 72 hrs by MTT assay; assay type: ADME, cell-based; conditions: HepG2, 72 h
MDA-MB-231 [5] = assay: Antitumor activity against human MDA-MB-231 cells xenografted in SCID mouse assessed as tumor growth inhibition administered orally once daily for 21 days and measured every 3 days; assay type: functional; conditions: dose 10-40 mg/kg/day, time 21.0 day; in short: as §2
[6] = Metabolic stability in monkey liver microsomes assessed as parent compound remaining at 1 uM measured after 60 mins in presence of NADPH by HPLC-MS/MS analysis; assay type: ADME, Macaca mulatta, Microsome; conditions: rhesus monkey, read-out: Stabilty
In short: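 Compound at 1 μM incubated with 0.5 mg/mL liver microsomes and 1 mM NADPH. Samples taken at 0, 10, 15, 30, 45 and 60 min and quenched with acetonitrile. After centrifugation, supernatant analysed by HPLC-MS/MS, with percent parent remaining relative to the 0 min area.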

[7] = target: Receptor tyrosine-protein kinase erbB-2 (Homo sapiens, UniProt P04626, G778D); assay: Inhibition of human recombinant ERBB2 G778D mutant (676 to end residues) using poly(Glu,Tyr)4:1 as substrate incubated for 40 mins in presence of [gamma33P-ATP] by radiometric scintillation counting analysis
Chain of Receptor tyrosine-protein kinase erbB-2 (P04626 23-1255 G778D limits assumed): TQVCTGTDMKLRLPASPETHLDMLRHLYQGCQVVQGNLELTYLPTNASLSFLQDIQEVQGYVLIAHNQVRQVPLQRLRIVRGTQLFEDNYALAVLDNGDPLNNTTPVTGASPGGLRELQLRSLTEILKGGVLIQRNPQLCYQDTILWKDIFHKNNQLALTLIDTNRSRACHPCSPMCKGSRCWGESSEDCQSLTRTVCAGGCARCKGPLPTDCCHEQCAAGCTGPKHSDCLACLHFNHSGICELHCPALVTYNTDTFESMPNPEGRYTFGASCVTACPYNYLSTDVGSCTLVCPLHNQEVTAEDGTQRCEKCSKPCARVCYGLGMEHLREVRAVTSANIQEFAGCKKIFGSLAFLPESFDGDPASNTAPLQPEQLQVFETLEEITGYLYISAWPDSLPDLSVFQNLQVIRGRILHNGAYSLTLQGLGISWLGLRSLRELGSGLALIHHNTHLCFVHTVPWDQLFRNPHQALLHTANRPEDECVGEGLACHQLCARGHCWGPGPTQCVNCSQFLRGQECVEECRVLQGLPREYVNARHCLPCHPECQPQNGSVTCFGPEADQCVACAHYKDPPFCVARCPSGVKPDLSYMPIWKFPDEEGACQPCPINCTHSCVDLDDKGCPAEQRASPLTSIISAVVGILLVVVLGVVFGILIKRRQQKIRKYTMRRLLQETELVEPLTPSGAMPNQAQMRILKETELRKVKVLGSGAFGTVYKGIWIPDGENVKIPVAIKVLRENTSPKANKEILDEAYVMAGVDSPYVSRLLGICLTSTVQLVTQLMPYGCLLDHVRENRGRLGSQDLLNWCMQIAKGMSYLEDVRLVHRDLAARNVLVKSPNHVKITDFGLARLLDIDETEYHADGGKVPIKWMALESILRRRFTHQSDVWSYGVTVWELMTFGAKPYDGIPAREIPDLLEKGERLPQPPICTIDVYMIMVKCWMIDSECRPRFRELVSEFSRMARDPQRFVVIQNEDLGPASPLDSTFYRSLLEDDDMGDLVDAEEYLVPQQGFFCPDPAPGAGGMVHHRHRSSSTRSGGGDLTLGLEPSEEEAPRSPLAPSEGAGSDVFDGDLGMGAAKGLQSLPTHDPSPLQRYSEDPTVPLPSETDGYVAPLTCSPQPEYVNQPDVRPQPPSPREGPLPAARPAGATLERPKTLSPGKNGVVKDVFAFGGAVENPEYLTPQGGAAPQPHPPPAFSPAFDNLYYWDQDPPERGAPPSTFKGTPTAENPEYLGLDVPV

[8] = Toxicity in SCID mouse xenografted with MDA-MB-231 cells assessed as change in body weight at 40 mg/kg, po qd for 15 days and measured every 3 days; assay type: organism-based; conditions: in vivo, 360 h, dose 40 mg/kg/day, time 15 day
[9] = target: Mitogen-activated protein kinase 1 (Homo sapiens, UniProt P28482); assay: Inhibition of human full length recombinant ERK2 using myelin basic protein as substrate incubated for 40 mins in presence of [gamma33P-ATP] by radiometric scintillation counting analysis
Chain of Mitogen-activated protein kinase 1 (P28482 whole entry): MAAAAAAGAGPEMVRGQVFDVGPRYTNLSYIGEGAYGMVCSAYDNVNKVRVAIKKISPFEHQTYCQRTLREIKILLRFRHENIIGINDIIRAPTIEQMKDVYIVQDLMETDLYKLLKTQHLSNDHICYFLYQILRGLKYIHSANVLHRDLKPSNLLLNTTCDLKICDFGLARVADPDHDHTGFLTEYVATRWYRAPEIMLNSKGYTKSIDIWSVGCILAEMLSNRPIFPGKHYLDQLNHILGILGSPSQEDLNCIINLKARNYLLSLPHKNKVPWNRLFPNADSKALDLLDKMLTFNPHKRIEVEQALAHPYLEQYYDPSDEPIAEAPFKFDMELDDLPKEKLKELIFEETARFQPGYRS

HCC1937 = assay: Antiproliferative activity against human HCC1937 cells assessed as reduction in cell viability incubated for 72 hrs by MTT assay; assay type: functional, cell-based; conditions: HCC1937, 72 h; in short: as §1
[10] = Half-life in Sprague-Dawley rat at 10 mg/kg, po administered via gavage by LC-MS analysis; assay type: ADME, organism-based; conditions: in vivo
MDA-MB-231 [11] = assay: Induction of apoptosis in human MDA-MB-231 cells incubated for 24 hrs by annexin V-FITC and propidium iodide staining based flow cytometry analysis; assay type: functional, cell-based; conditions: dose 0.01-0.1 µM
In short: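 MDA-MB-231 cells (2 × 10^5) plated in six-well plates, treated with vehicle or compound at various concentrations for 24 h at 37 °C. Harvested, washed with ice-cold PBS, stained with Annexin V-FITC/PI and analysed by flow cytometry.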

Mus musculus [12] = assay: In vivo inhibition of Src in SCID mouse xenografted with human MDA-MB-231 cells assessed as reduction in phosphorylation of Src in tumor tissue at 40 mg/kg, po QD for 21 days by immunohistochemical analysis; assay type: functional, organism-based; conditions: dose 40.0 mg/kg/day, time 21.0 day
In short: (§3)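 Tumors taken from xenografted SCID mice dosed orally at 40 mg/kg/q.d. or given control; mice euthanized at set times. Tumors formalin-fixed and paraffin-embedded, stained by immunohistochemistry for phospho-proteins, and imaged by light microscopy.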

Mus musculus [13] = assay: In vivo inhibition of MEK in SCID mouse xenografted with human MDA-MB-231 cells assessed as reduction in phosphorylation of MEK in tumor tissue at 40 mg/kg, po QD for 21 days by immunohistochemical analysis; assay type: functional, organism-based; conditions: dose 40.0 mg/kg/day, time 21.0 day; in short: as §3
MV4-11 = assay: Antiproliferative activity against human MV4-11 cells assessed as reduction in cell viability incubated for 72 hrs by MTT assay; assay type: functional, cell-based; conditions: MV4-11, 72 h; in short: as §1
MDA-MB-231 [14] = assay: Inhibition of ERK phosphorylation in human MDA-MB-231 cells at 0.01 to 0.3 uM incubated for 20 hrs by Western blot analysis; assay type: cell-based; conditions: dose 0.01-0.3 µM
In short: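 MDA-MB-231 cells treated with a series of concentrations for 20 h at 37 °C. Cells washed with ice-cold saline and lysed in RIPA buffer with protease cocktail. Lysates cleared at 12000 rpm for 10 min at 4 °C and protein quantified by Bradford. Equal protein separated by SDS-PAGE, transferred to PVDF and probed with antibodies.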

L02 = assay: Cytotoxicity against human L02 cells assessed as reduction in cell viability incubated for 72 hrs by MTT assay; assay type: cell-based; conditions: L02, 72 h; in short: as §1

Cc1ccc(NC(=O)c2ccc(C)c(C(F)(F)F)c2)cc1C#Cc1nn([C@H]2CC[C@H](O)CC2)c2ncnc(N)c12
IC50 (PLC-PRF-5): 10 µM
Activity [1]: Non-Toxic
IC50 (DU-145): > 10 µM
inhibition in vivo at 40 mg/kg/day (MDA-MB-231 [2]): 100%
IC50 (BT-474): > 10 µM
IC50 [3]: 0.12 µM
IC50 (L929): > 10 µM
Activity [4]: Toxic
IC50 (HepG2): > 10 µM
Activity (MDA-MB-231 [5]): Dose-dependent effect
remaining at 1 h, 1 µM [6]: > 90%
IC50 [7]: 0.165 µM
Activity [8]: 3.4%
IC50 [9]: > 10 µM
IC50 (HCC1937): 0.455 µM
half-life [10]: 18.9 h
Activity (MDA-MB-231 [11]): Dose-dependent effect
inhibition (Mus musculus [12]): Active
inhibition (Mus musculus [13]): Active
IC50 (MV4-11): 0.138 µM
inhibition (MDA-MB-231 [14]): Active
IC50 (L02): > 10 µM
